Data from ChEMBL document CHEMBL3763019, “Discovery of benzenesulfonamide derivatives as potent PI3K/mTOR dual inhibitors with in vivo efficacies against hepatocellular carcinoma” (Bioorg Med Chem, 2016).

Test system: MDA-MB-231
Test: Cytotoxicity against human MDA-MB-231 cells after 72 hrs by MTT assay
Type: functional, cell-based
Conditions: MDA-MB-231, 72 h
Outline: (§1)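 Log-phase cells at 40,000–50,000 cells/mL in DMEM with 10% FBS and antibiotics were seeded and cultured overnight at 37 °C, 5% CO₂. Compounds were diluted in DMSO/PBS from 10^-4 to 10^-9 M and applied for 72 h. MTT (5 mg/mL stock) was then added for 4 h and absorbance read at 570 nm. IC50 came from nonlinear regression on triplicate wells, averaged.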

Row | SMILES | IC50
1 | COc1ncc(-c2ccc3nccc(C#CCN4CCCCC4)c3c2)cc1NS(=O)(=O)c1ccc(F)cc1F | 10.3 µM
2 | COc1ncc(-c2ccc3nccc(C#CCN4CCC(C)CC4)c3c2)cc1NS(=O)(=O)c1ccc(F)cc1F | 7.99 µM
3 | COc1ncc(-c2ccc3nccc(C#CCN(C)C)c3c2)cc1NS(=O)(=O)c1ccc(F)cc1F | 1.67 µM
4 | COc1ncc(-c2ccc3nccc(C#CCN4CCCCC4C)c3c2)cc1NS(=O)(=O)c1ccc(F)cc1F (configuration not stated) | 4.73 µM
5 | CCN(CC)CC#Cc1ccnc2ccc(-c3cnc(OC)c(NS(=O)(=O)c4ccc(F)cc4F)c3)cc12 | 2.68 µM

Test system: not listed separately
Test: Cytotoxicity against human HCT116 cells after 72 hrs by MTT assay
Type: functional, cell-based
Conditions: HCT-116, 72 h
Outline: as §1

Row | SMILES | IC50
6 | COc1ncc(-c2ccc3nccc(C#CCN4CCCCC4)c3c2)cc1NS(=O)(=O)c1ccc(F)cc1F | 3.61 µM
7 | COc1ncc(-c2ccc3nccc(C#CCN4CCC(C)CC4)c3c2)cc1NS(=O)(=O)c1ccc(F)cc1F | 4.02 µM
8 | COc1ncc(-c2ccc3nccc(C#CCN(C)C)c3c2)cc1NS(=O)(=O)c1ccc(F)cc1F | 1.08 µM
9 | COc1ncc(-c2ccc3nccc(C#CCN4CCCCC4C)c3c2)cc1NS(=O)(=O)c1ccc(F)cc1F (configuration not stated) | 4.52 µM
10 | CCN(CC)CC#Cc1ccnc2ccc(-c3cnc(OC)c(NS(=O)(=O)c4ccc(F)cc4F)c3)cc12 | 2.27 µM

Test system: A549
Test: Cytotoxicity against human A549 cells after 72 hrs by MTT assay
Type: functional, cell-based
Conditions: A549, 72 h
Outline: as §1

Row | SMILES | IC50
11 | COc1ncc(-c2ccc3nccc(C#CCN4CCCCC4)c3c2)cc1NS(=O)(=O)c1ccc(F)cc1F | 1.81 µM
12 | COc1ncc(-c2ccc3nccc(C#CCN4CCC(C)CC4)c3c2)cc1NS(=O)(=O)c1ccc(F)cc1F | 2.9 µM
13 | COc1ncc(-c2ccc3nccc(C#CCN(C)C)c3c2)cc1NS(=O)(=O)c1ccc(F)cc1F | 0.11 µM
14 | COc1ncc(-c2ccc3nccc(C#CCN4CCCCC4C)c3c2)cc1NS(=O)(=O)c1ccc(F)cc1F (configuration not stated) | 1.35 µM
15 | CCN(CC)CC#Cc1ccnc2ccc(-c3cnc(OC)c(NS(=O)(=O)c4ccc(F)cc4F)c3)cc12 | 2.43 µM

Test system: not listed separately
Test: Antitumor activity against human Bel7404 cells xenografted in BALB/c nude mouse assessed as reduction in tumor volume at 50 mg/kg, po qd for 14 consecutive days relative to control
Type: functional, BEL-7404
Design: scale not given: the % may be the effect or the level left
Conditions: not given
Outline: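 Male BALB/c nude mice carried implanted BEL-7404 tumours and were randomized once tumours reached 100–300 mm³ (about 12 days); there were 6 per treated group and 8 controls. Drug in 5% polysorbate 80/water was given orally once daily for 14 days from day 13. Tumour volume (1/2·a·b·b) and body weight were tracked, with sacrifice on day 29. The read-out was relative tumour volume versus vehicle, reported as mean SE.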

Row | SMILES | Activity
16 | CNC(=O)c1cc(Oc2ccc(NC(=O)Nc3ccc(Cl)c(C(F)(F)F)c3)cc2)ccn1 [SORAFENIB] | 44%

Target: T1, Phosphatidylinositol 4,5-bisphosphate 3-kinase catalytic subunit delta isoform (Homo sapiens) (UniProt O00329)
T1 sequence (whole entry): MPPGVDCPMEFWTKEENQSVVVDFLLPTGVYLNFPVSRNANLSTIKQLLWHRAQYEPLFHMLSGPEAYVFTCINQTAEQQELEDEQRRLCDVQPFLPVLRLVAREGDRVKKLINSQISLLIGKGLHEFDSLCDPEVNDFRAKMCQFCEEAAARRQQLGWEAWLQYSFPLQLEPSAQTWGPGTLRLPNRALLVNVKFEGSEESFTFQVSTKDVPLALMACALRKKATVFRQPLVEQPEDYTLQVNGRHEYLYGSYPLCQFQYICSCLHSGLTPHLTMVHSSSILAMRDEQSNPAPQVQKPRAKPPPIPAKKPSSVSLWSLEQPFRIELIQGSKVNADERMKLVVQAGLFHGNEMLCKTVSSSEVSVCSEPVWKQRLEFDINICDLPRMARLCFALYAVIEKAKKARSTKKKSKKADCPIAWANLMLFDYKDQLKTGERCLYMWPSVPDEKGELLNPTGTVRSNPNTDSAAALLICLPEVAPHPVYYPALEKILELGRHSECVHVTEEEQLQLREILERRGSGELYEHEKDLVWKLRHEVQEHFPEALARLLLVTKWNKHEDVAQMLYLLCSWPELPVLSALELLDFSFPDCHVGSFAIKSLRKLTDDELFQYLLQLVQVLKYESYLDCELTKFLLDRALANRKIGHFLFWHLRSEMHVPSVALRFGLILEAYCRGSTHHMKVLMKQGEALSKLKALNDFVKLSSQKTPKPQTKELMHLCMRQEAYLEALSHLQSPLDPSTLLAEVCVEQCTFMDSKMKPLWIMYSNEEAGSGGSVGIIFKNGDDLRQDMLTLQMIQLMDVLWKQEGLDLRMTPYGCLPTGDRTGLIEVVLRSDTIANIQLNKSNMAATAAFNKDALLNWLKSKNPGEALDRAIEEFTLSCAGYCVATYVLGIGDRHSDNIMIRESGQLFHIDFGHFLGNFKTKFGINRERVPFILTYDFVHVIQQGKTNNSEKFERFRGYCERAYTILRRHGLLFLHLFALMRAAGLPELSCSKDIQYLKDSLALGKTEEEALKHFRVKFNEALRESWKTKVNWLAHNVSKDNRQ
Test: Inhibition of PI3K-delta (unknown origin) using PIP2 as substrate at 10 nM incubated for 1 hr by Kinase-Glo luminescent kinase assay
Conditions: not given
Outline: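 Final PIP2 was 50 µM and ATP 25 µM; PI3Kδ was 1.65 nM. Reactions ran 1 h at room temperature, then Kinase-Glo was added for 15 min before reading luminescence. Percent inhibition was derived from RLU. Dose-response used ten 3-fold dilutions (top 100 or 500 nM) in duplicate.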

Row | inhibition | SMILES
17 | 3% | COc1ncc(-c2ccc3nccc(C#CCN4CCCCC4)c3c2)cc1NS(=O)(=O)c1ccc(F)cc1F
18 | 7.7% | COc1ncc(-c2ccc3nccc(C#CCN4CCC(C)CC4)c3c2)cc1NS(=O)(=O)c1ccc(F)cc1F
19 | 4.6% | COc1ncc(-c2ccc3nccc(C#CCN4CCCCC4C)c3c2)cc1NS(=O)(=O)c1ccc(F)cc1F (configuration not stated)

The next lines start with the compound.

Row | SMILES | inhibition
20 | COc1ncc(-c2ccc3nccc(C#CCN(C)C)c3c2)cc1NS(=O)(=O)c1ccc(F)cc1F | 6.1%
21 | CCN(CC)CC#Cc1ccnc2ccc(-c3cnc(OC)c(NS(=O)(=O)c4ccc(F)cc4F)c3)cc12 | 1.2%

Test system: not listed separately
Test: Cytotoxicity against human Bel7404 cells after 72 hrs by MTT assay
Type: functional, cell-based
Conditions: BEL-7404, 72 h
Outline: as §1

Row | SMILES | IC50
22 | COc1ncc(-c2ccc3nccc(C#CCN4CCCCC4)c3c2)cc1NS(=O)(=O)c1ccc(F)cc1F | 2.3 µM
23 | COc1ncc(-c2ccc3nccc(C#CCN4CCC(C)CC4)c3c2)cc1NS(=O)(=O)c1ccc(F)cc1F | 1.55 µM
24 | COc1ncc(-c2ccc3nccc(C#CCN(C)C)c3c2)cc1NS(=O)(=O)c1ccc(F)cc1F | 0.23 µM
25 | COc1ncc(-c2ccc3nccc(C#CCN4CCCCC4C)c3c2)cc1NS(=O)(=O)c1ccc(F)cc1F (configuration not stated) | 1.14 µM
26 | CCN(CC)CC#Cc1ccnc2ccc(-c3cnc(OC)c(NS(=O)(=O)c4ccc(F)cc4F)c3)cc12 | 0.3 µM

Test system: not listed separately
Test: Half life in rat liver microsomes
Type: ADME
Conditions: not given

Row | half-life | SMILES
27 | 18.8 min | COc1ncc(-c2ccc3nccc(C#CCN(C)C)c3c2)cc1NS(=O)(=O)c1ccc(F)cc1F

Target: Phosphatidylinositol 4,5-bisphosphate 3-kinase catalytic subunit beta isoform (Homo sapiens, UniProt P42338)
Test: Inhibition of PI3K-beta (unknown origin) at 10 nM after 40 mins by ADP-Glo luminescent kinase assay
Conditions: not given
Outline: (§2)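 Final enzyme was PI3Kβ 4.8 nM and PI3Kγ 7.6 nM. ADP-Glo reagent stopped the reaction (40 min), then detection reagent was added (60 min) and luminescence read. Percent inhibition was derived from RLU.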

Phosphatidylinositol 4,5-bisphosphate 3-kinase catalytic subunit beta isoform, sequence (P42338 whole entry, looked up, canonical isoform): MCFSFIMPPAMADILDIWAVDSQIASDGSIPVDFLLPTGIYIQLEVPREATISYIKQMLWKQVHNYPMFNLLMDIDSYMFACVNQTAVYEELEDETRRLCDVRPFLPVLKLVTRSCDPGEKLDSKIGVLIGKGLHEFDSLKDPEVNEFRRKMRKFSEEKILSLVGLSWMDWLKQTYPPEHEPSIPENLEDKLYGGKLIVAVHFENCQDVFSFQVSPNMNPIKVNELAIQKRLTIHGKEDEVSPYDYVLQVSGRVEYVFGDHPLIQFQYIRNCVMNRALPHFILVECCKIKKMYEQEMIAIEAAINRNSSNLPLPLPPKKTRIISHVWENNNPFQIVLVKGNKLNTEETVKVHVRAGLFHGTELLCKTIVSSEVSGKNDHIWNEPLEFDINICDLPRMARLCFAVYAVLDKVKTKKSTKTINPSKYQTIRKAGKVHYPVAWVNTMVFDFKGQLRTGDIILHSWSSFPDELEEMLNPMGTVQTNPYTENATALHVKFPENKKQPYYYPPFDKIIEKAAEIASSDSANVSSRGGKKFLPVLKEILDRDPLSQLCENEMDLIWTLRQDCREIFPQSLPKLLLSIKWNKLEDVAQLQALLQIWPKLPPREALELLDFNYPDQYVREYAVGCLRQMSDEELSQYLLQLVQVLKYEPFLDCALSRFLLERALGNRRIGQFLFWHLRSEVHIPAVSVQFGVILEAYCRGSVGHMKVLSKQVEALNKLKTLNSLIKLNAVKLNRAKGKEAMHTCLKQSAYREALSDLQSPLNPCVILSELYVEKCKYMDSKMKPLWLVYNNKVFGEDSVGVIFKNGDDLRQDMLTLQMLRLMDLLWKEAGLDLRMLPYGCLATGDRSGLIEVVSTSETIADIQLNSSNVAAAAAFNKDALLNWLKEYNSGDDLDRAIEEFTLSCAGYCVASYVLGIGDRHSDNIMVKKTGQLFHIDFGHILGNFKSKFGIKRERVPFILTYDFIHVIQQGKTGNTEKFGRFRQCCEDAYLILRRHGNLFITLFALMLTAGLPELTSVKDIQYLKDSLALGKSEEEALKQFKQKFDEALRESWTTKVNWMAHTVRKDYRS

Row | inhibition | SMILES
28 | 1.4% | COc1ncc(-c2ccc3nccc(C#CCN4CCCCC4)c3c2)cc1NS(=O)(=O)c1ccc(F)cc1F
29 | 5.8% | COc1ncc(-c2ccc3nccc(C#CCN4CCC(C)CC4)c3c2)cc1NS(=O)(=O)c1ccc(F)cc1F
30 | 11% | COc1ncc(-c2ccc3nccc(C#CCN4CCCCC4C)c3c2)cc1NS(=O)(=O)c1ccc(F)cc1F (configuration not stated)

More lines, now with the values behind:

Row | SMILES | inhibition
31 | COc1ncc(-c2ccc3nccc(C#CCN(C)C)c3c2)cc1NS(=O)(=O)c1ccc(F)cc1F | 41%
32 | CCN(CC)CC#Cc1ccnc2ccc(-c3cnc(OC)c(NS(=O)(=O)c4ccc(F)cc4F)c3)cc12 | 21%

Target: Phosphatidylinositol 4,5-bisphosphate 3-kinase catalytic subunit alpha isoform (Homo sapiens, UniProt P42336)
Test: Inhibition of PI3K-alpha (unknown origin) using PIP2 as substrate incubated for 1 hr by Kinase-Glo luminescent kinase assay
Conditions: not given

Phosphatidylinositol 4,5-bisphosphate 3-kinase catalytic subunit alpha isoform, sequence (P42336 whole entry, canonical isoform): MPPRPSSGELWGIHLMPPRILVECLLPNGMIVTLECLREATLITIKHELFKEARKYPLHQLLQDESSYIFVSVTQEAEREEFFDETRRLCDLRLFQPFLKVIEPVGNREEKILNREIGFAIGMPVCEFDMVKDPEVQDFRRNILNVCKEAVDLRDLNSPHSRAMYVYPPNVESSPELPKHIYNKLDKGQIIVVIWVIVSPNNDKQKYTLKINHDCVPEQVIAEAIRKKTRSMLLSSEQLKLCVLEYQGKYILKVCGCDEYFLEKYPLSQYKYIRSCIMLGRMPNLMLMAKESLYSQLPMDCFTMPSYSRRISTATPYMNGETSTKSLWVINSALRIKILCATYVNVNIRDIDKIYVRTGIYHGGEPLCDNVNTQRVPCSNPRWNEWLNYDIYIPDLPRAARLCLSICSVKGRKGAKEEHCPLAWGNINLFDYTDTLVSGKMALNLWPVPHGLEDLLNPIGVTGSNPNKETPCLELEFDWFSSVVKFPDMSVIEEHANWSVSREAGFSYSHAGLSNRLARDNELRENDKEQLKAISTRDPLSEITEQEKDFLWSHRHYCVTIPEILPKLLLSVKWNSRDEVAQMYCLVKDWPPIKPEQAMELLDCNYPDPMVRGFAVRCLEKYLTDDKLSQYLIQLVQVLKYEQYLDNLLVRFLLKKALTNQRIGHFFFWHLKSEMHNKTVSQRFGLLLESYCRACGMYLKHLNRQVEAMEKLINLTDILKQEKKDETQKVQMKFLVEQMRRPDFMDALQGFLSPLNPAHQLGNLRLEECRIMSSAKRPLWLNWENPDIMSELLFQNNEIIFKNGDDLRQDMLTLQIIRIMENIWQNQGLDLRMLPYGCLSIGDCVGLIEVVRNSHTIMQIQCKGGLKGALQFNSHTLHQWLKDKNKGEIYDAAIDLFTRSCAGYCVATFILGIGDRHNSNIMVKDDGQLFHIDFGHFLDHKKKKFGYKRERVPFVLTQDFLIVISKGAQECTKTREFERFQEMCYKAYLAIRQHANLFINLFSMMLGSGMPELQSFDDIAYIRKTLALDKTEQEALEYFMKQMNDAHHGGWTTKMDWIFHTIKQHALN

Row | IC50 | SMILES
33 | 0.037 µM | COc1ncc(-c2ccc3nccc(C#CCN4CCCCC4)c3c2)cc1NS(=O)(=O)c1ccc(F)cc1F
34 | 0.07 µM | COc1ncc(-c2ccc3nccc(C#CCN4CCC(C)CC4)c3c2)cc1NS(=O)(=O)c1ccc(F)cc1F
35 | 0.061 µM | COc1ncc(-c2ccc3nccc(C#CCN4CCCCC4C)c3c2)cc1NS(=O)(=O)c1ccc(F)cc1F (configuration not stated)

Second part, the compound before the results:

Row | SMILES | IC50
36 | COc1ncc(-c2ccc3nccc(C#CCN(C)C)c3c2)cc1NS(=O)(=O)c1ccc(F)cc1F | 0.0037 µM
37 | CCN(CC)CC#Cc1ccnc2ccc(-c3cnc(OC)c(NS(=O)(=O)c4ccc(F)cc4F)c3)cc12 | 0.033 µM

Target: Phosphatidylinositol 4,5-bisphosphate 3-kinase catalytic subunit gamma isoform (Homo sapiens, UniProt P48736)
Test: Inhibition of PI3K-gamma (unknown origin) at 10 nM after 40 mins by ADP-Glo luminescent kinase assay
Conditions: not given
Outline: as §2

Phosphatidylinositol 4,5-bisphosphate 3-kinase catalytic subunit gamma isoform, sequence (P48736 whole entry, looked up, canonical isoform): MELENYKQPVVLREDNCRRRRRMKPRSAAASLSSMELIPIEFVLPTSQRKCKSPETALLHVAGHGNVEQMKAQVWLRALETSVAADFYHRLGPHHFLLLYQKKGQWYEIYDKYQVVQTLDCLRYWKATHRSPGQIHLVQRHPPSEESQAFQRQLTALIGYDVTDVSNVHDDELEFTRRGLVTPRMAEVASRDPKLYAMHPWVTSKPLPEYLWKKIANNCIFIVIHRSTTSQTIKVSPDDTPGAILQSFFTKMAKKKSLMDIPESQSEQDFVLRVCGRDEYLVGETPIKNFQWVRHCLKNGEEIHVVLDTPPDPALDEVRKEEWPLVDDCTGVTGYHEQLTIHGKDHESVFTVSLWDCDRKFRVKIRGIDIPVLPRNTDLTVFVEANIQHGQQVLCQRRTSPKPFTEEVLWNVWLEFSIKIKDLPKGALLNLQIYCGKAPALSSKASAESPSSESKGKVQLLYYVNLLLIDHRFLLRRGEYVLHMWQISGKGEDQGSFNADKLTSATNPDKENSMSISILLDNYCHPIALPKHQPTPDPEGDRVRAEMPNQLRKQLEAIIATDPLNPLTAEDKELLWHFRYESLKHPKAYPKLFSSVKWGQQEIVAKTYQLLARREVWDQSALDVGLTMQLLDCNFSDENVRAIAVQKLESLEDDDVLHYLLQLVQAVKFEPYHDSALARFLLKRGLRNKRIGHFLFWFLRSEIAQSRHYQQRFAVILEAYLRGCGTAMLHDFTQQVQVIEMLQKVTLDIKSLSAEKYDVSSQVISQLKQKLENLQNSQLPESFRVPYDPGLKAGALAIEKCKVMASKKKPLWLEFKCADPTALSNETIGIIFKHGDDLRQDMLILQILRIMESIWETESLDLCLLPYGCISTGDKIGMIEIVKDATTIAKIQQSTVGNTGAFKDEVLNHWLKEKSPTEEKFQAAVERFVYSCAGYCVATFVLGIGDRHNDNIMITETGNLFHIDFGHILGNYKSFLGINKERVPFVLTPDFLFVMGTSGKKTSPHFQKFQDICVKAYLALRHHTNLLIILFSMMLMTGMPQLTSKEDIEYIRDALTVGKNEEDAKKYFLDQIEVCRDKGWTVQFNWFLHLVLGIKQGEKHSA

Row | inhibition | SMILES
38 | 55% | COc1ncc(-c2ccc3nccc(C#CCN4CCCCC4)c3c2)cc1NS(=O)(=O)c1ccc(F)cc1F
39 | 49% | COc1ncc(-c2ccc3nccc(C#CCN4CCC(C)CC4)c3c2)cc1NS(=O)(=O)c1ccc(F)cc1F
40 | 59% | COc1ncc(-c2ccc3nccc(C#CCN4CCCCC4C)c3c2)cc1NS(=O)(=O)c1ccc(F)cc1F (configuration not stated)

Second part, the compound before the results:

Row | SMILES | inhibition
41 | COc1ncc(-c2ccc3nccc(C#CCN(C)C)c3c2)cc1NS(=O)(=O)c1ccc(F)cc1F | 81%
42 | CCN(CC)CC#Cc1ccnc2ccc(-c3cnc(OC)c(NS(=O)(=O)c4ccc(F)cc4F)c3)cc12 | 68%
